Experimental findings from ChEMBL document CHEMBL1139875, “Discovery of 4-aminobutyric acid derivatives possessing anticonvulsant and antinociceptive activities: a hybrid pharmacophore approach” (2007) are described below.

The source made the active and inactive calls. The calls are words filed in the database; no cut-off is given here.

For this test, the system named is Mus musculus. In words: Anticonvulsant activity in Swiss Albino mouse at 300 mg/kg, ip after 4 hrs by scPIC test. It is filed as functional, organism-based. Set-up: dose 300 mg/kg. The essentials: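 Mice (Swiss, 20-25 g) given i.p. doses of 30, 100 and 300 mg/kg under ADD program protocols, three per group, examined at 0.5 and 4 h in MES, scPTZ, scSTY or scPIC seizure tests. Value is the minimum dose protecting half or more of the mice.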

For `O=C(O)CCCNC(=O)N/N=C1\C(=O)Nc2ccccc21`, the outcome was Active.
